Assay results: paper PMC7741178 (Bioorganic & medicinal chemistry, 2020)

Columns and labels:
Type in all cases: cell-based
[1] = biological target: human CD4 (CD4-YFP) (Homo sapiens, UniProt P01730); test: CD4 down-modulation in CD4-YFP transfected CHO cells; conditions: for CD4 down-modulation (in words): CD4-YFP CHO cells
Procedure, shortened: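 CHO cells stably expressing human CD4 fused at its C-terminus to YFP were exposed for 24 h at 37 °C to 1:5 serial dilutions of test compound. Cells were washed, fixed in 1% formaldehyde, and read at once by flow cytometry (488 nm laser). YFP MFI was expressed as % of matched untreated cells, after subtracting the background of non-transfected cells. IC50 is the 50% decrease in CD4. Mean ± SD, n = 3.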

[2] = system: HIV-1 NL4.3 (X4); test: HIV-1 NL4.3 replication in MT-4 cells; conditions: HIV-1 NL4.3 in MT-4 cells
Procedure, shortened: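 MT-4 cells at 3.75×10^5 cells/mL in RPMI 1640 with 10% FBS and 2 mM L-glutamine were preincubated 15 min with test compound. HIV-1 NL4.3 (30 pg/well) was then added and cells were kept at 37 °C. On day 4, viability was read by MTS/PES at 490 and 700 nm, giving the IC50 for viral replication. Mean ± SD, n = 2 or 3.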

[3] = system: MT-4 cells; test: Cytotoxicity in MT-4 cells; conditions: CC50 MT-4 cells / IC50 CD4 down-modulation

CD4 down-modulation (in words) [1] | IC50 [1] [nM] | Compound | anti-HIV activity (in words) [2] | therapeutic indices (CC50/IC50 for CD4) [3]
no observable |  | C=C1CN(S(=O)(=O)c2ccc(C)cc2)Cc2cccc3cc4cccc(c4nc23)CN(S(=O)(=O)c2ccc(C)cc2)C1 [Compound 23, 9-Methylene-7,11,19-7,11-bis(p-toluenesulfonyl)-triazatetracyclo[15.3.1.0^5,20.0^13,18]henicosa-1(21),2,4,13,15,17,19-heptaene] | no observable | 
 |  | C=C1CN(S(=O)(=O)c2ccc(C)cc2)CCc2cc(CC(C)C)cc(n2)CCN(S(=O)(=O)c2ccc(C)cc2)C1.Cl [Compound 3k, 13-Isobutyl-6-methylene-4,8-di(p-toluenesulfonyl)-4,8,15-triazabicyclo[9.3.1]pentadeca-1(15),11,13-triene] |  | exceeding 100
no observable |  | Cc1ccc(S(=O)(=O)N2CCc3cc(C(C)(C)C)cc(n3)CCN(S(=O)(=O)c3ccc(C)cc3)CC2)cc1 [Compound 16, 12-tert-Butyl-4,7-bis(p-toluenenesulfonyl)-4,7,14-triazabicyclo[8.3.1]tetradeca-1(14),1 0,12-triene] | no observable | 
 | 500 | C=C1CN(S(=O)(=O)c2ccc(C)cc2)CCc2cc(CCCC)cc(n2)CCN(S(=O)(=O)c2ccc(C)cc2)C1.Cl [Compound 3j, 13-Butyl-6-methylene-4,8-di(p-toluenesulfonyl)-4,8,15-triazabicyclo[9.3.1]pentadeca-1(15),11,13-triene] |  | exceeding 100
